Assay results reported in ChEMBL document CHEMBL3352316, “Optimization of physicochemical properties and safety profile of novel bacterial topoisomerase type II inhibitors (NBTIs) with activity against Pseudomonas aeruginosa” (Bioorg Med Chem, 2014).
Values after ≈ are worked out from the molar mass of the structure shown.

Legend:
[1] = Partition co-efficient, log D of the compound at pH 7.4 by shake flask method; type: physicochemical; conditions: buffer
Procedure, shortened: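 Shake-flask method with 10 mM phosphate buffer pH 7.4 against n-octanol, shaken 1 h at 1200 rpm to equilibrium. Analysis was by LC/UV with MS confirmation.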

[2] = Half life in rat at 10 mg/kg, iv; type: ADME, organism-based; design: dose 10 mg/kg, route intravenous; conditions: in vivo
Procedure, shortened: (§1)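 Male rats (Wistar Han) and Beagle dogs received 10 mg/kg as a 15 min iv infusion. Serial 200 µL whole-blood samples were taken from 0 to 24 h. Plasma levels were measured by LC–MS/MS against a standard curve after methanol protein precipitation. Parameters were estimated non-compartmentally.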

[3] = target: Potassium voltage-gated channel subfamily A member 5 (Homo sapiens, UniProt P22460); test: Inhibition of potassium channel Kv1.5 (unknown origin)
Procedure, shortened: (§2)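 Automated IonWorks patch clamp was run on CHO or HEK cells expressing each channel. A channel-specific voltage pulse was applied before compound and again about 3 min after addition.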

[4] = target: Sodium-dependent serotonin transporter (Homo sapiens) (UniProt P31645); test: Inhibition of SERT (unknown origin) at 30 uM
Escherichia coli [5] = test: Antimicrobial activity against Escherichia coli after 18 to 20 hrs by broth microdilution; type: functional
Procedure, shortened: (§3)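 Broth microdilution followed CLSI guidelines in Mueller Hinton broth. Inocula were grown 18–20 h at 35 °C on blood agar. Compound in DMSO was tested in doubling dilutions from 64 to 0.06 µg/mL, at 2% DMSO final. Plates were incubated 18–20 h and read at OD 620 nm. MIC was taken as the concentration giving >90% growth inhibition.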

Cavia porcellus = test: Cardiotoxicity in anesthetized guinea pig assessed as change in monophasic action potential duration at 90% repolarization at free drug 86 uM, iv as 17-min infusion; type: toxicity, organism-based; conditions: in vivo
Procedure, shortened: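 Male guinea pigs were anaesthetized with Nembutal, ventilated, vagotomized and given propranolol 0.5 mg/kg iv. MAPD90 was recorded during pacing. Compound in 5% dextrose was infused iv over two 17-min periods: 17 mg/kg at 0.1 mL/kg min, then 51 mg/kg at 0.2 mL/kg min. Blood was sampled at each level, and % change was taken from each animal's time-zero baseline.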

[6] = AUC(infinity) in neutropenic mouse at 100 mg/kg/day, ip bid of total 12 doses; type: ADME, organism-based; design: dose 100 mg/kg/day, time infinity, route intraperitoneal; conditions: plasma
Procedure, shortened: (§4)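 CD-1 mice were made neutropenic with ip cyclophosphamide, 150 mg/kg at day −4 and 100 mg/kg at day −1, then infected in the thigh with P. aeruginosa PAO1. Dosing was ip, bid q12 from 2 h post-infection, in 5% dextrose with lactic acid pH 5.0. Groups of three mice were killed at timed intervals and cardiac-puncture plasma was analysed by LC–MS/MS.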

Pseudomonas aeruginosa [7] = test: Antimicrobial activity against Pseudomonas aeruginosa PAO1 in neutropenic mouse thigh infection model assessed as log reduction in CFU at 200 mg/kg/day, ip bid q12 regime starting 2 hrs after infection measured 24 hrs post start of treatment relative to control; type: functional; conditions: route intraperitoneal
Procedure, shortened: (§5)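 CD-1 mice made neutropenic with intraperitoneal cyclophosphamide 4 days (150 mg/kg) and 1 day (100 mg/kg) before thigh infection with P. aeruginosa PAO1, target inoculum 5 × 10⁵ CFU. Groups of five dosed ip in 5% dextrose with lactic acid pH 5.0. Vehicle-only group included. Thighs removed 24 h after treatment start, weighed, homogenized and plated on tryptic soy agar, 37 °C overnight. Log CFU/g reduction is relative to starting inoculum.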

[8] = Ratio of fAUC to MIC in Pseudomonas aeruginosa PAO1 in neutropenic mouse thigh infection model at 150 mg/kg/day, ip bid q12h starting 2 h post infection; conditions: route intraperitoneal
[9] = target: Sodium channel protein type 5 subunit alpha (Homo sapiens, UniProt Q14524); test: Inhibition of […] channel Nav1.5 (unknown origin); procedure, shortened: as §2
[10] = AUC(infinity) in neutropenic mouse at 200 mg/kg/day, ip bid of total 12 doses; type: ADME, organism-based; design: dose 200 mg/kg/day, time infinity, route intraperitoneal; conditions: plasma; procedure, shortened: as §4
Pseudomonas aeruginosa [11] = test: Antimicrobial activity against Pseudomonas aeruginosa PAO1 after 18 to 20 hrs by broth microdilution; type: functional; procedure, shortened: as §3
Canis familiaris = test: Cardiotoxicity in telemetered dog assessed as prolongation of QTc interval at 56 uM, iv as 1 hr infusion; type: toxicity, organism-based, Canis lupus familiaris; conditions: in vivo, 4 h, in the assay text read “4 hr infusion” for “1 hr infusion”
Procedure, shortened: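 Dogs were dosed by iv infusion in vehicle adjusted to pH 4. ECG intervals were measured and QTcR was corrected for heart rate by individual-animal correction. % change in QTcR was taken against the matched time point of the same animal on vehicle. Infusion was 1 h at 5 mL/kg/h (5% dextrose) or 4 h at 2 mL/kg/h (5% mannitol/0.1 M tartaric acid), with readings at infusion end.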

[12] = target: Sodium-dependent noradrenaline transporter (Homo sapiens) (UniProt P23975); test: Inhibition of NET (unknown origin) at 30 uM
Escherichia coli [13] = test: Antimicrobial activity against Escherichia coli W3110 after 18 to 20 hrs by broth microdilution; type: functional; conditions: K-12 substr. W3110; procedure, shortened: as §3
[14] = AUC(infinity) in neutropenic mouse at 150 mg/kg/day, ip bid of total 12 doses; type: ADME, organism-based; design: dose 150 mg/kg/day, time infinity, route intraperitoneal; conditions: plasma; procedure, shortened: as §4
Pseudomonas aeruginosa [15] = test: Antimicrobial activity against Pseudomonas aeruginosa PAO1 in neutropenic mouse thigh infection model assessed as log reduction in CFU at 150 mg/kg/day, ip bid q12 regime starting 2 hrs after infection measured 24 hrs post start of treatment relative to control; type: functional; conditions: route intraperitoneal; procedure, shortened: as §5
[16] = Clearance in rat at 10 mg/kg, iv; type: ADME, organism-based; design: dose 10 mg/kg, route intravenous; conditions: in vivo; procedure, shortened: as §1
[17] = Volume of distribution in rat at 10 mg/kg, iv; type: ADME, organism-based; design: dose 10 mg/kg, route intravenous; conditions: in vivo; procedure, shortened: as §1
[18] = target: Voltage-dependent T-type calcium channel subunit alpha-1H (Homo sapiens, UniProt O95180); test: Inhibition of […] channel Cav3.2 (unknown origin); procedure, shortened: as §2
[19] = AUC in rat at 10 mg/kg, iv; type: ADME, organism-based; design: dose 10 mg/kg, route intravenous; conditions: plasma; procedure, shortened: as §1
[20] = AUC in beagle dog at 10 mg/kg, iv; type: ADME, organism-based, Canis lupus familiaris; design: dose 10 mg/kg, route intravenous; conditions: plasma; procedure, shortened: as §1
[21] = Ratio of fAUC to MIC in Pseudomonas aeruginosa PAO1 in neutropenic mouse thigh infection model at 200 mg/kg/day, ip bid q12h starting 2 h post infection; conditions: route intraperitoneal
[22] = target: Voltage-dependent L-type calcium channel subunit alpha-1C (Homo sapiens, UniProt Q13936); test: Inhibition of […] channel Cav1.2 (unknown origin); procedure, shortened: as §2
[23] = Volume of distribution in beagle dog at 10 mg/kg, iv; type: ADME, organism-based, Canis lupus familiaris; design: dose 10 mg/kg, route intravenous; conditions: in vivo; procedure, shortened: as §1
[24] = Fraction unbound in human plasma by LC/MS-MS analysis; type: ADME, cell-free
Procedure, shortened: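 Equilibrium dialysis: 10 µM compound was spiked into human plasma against phosphate buffer and rotated at 37 °C for 16 h. Plasma and buffer concentrations were quantified by LC/MS–MS with a C18 column and ESI MRM detection.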

[25] = Ratio of fAUC to MIC in Pseudomonas aeruginosa PAO1 in neutropenic mouse thigh infection model at 100 mg/kg/day, ip bid of total 12 doses starting 2 h post infection; conditions: route intraperitoneal
[26] = target: Voltage-gated inwardly rectifying potassium channel KCNH2 (Homo sapiens, UniProt Q12809); test: Inhibition of human ERG by cell-based patch clamp method
[27] = Half life in beagle dog at 10 mg/kg, iv; type: ADME, organism-based, Canis lupus familiaris; design: dose 10 mg/kg, route intravenous; conditions: in vivo; procedure, shortened: as §1
[28] = Clearance in beagle dog at 10 mg/kg, iv; type: ADME, organism-based, Canis lupus familiaris; design: dose 10 mg/kg, route intravenous; conditions: in vivo; procedure, shortened: as §1

Sequence of Sodium-dependent noradrenaline transporter (Homo sapiens) (P23975 whole entry): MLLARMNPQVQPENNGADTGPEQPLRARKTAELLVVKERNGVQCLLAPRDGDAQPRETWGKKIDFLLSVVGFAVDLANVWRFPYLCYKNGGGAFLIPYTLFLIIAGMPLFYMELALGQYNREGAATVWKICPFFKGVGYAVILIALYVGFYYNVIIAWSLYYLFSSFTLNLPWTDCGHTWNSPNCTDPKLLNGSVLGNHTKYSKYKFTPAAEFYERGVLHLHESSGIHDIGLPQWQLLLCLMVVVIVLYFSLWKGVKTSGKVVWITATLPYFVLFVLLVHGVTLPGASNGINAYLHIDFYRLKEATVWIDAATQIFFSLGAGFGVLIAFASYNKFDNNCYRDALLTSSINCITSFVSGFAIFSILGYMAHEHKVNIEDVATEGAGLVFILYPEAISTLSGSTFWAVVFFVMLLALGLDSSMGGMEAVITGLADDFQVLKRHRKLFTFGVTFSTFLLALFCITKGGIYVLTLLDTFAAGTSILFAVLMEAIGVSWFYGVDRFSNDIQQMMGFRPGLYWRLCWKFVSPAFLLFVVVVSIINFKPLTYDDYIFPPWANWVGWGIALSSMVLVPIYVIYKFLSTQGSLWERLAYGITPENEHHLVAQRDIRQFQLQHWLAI
Sequence of Potassium voltage-gated channel subfamily A member 5 (P22460 whole entry): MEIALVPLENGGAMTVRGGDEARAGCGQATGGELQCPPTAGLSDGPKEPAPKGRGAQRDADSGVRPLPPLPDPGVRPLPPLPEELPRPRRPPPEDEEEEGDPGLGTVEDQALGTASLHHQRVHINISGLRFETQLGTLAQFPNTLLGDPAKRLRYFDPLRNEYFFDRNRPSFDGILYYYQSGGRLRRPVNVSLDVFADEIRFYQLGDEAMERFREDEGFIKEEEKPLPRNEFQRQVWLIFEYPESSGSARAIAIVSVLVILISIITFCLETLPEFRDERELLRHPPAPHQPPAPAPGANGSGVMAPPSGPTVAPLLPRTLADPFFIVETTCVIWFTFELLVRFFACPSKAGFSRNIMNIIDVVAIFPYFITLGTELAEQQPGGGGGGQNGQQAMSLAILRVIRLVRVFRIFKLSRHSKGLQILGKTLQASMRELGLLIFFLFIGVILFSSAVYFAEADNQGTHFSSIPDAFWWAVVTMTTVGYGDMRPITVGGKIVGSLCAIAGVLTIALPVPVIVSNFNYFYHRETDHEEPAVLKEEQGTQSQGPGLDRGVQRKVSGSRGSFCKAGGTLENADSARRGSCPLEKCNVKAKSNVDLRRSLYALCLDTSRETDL
Sequence of Voltage-dependent T-type calcium channel subunit alpha-1H (O95180 whole entry): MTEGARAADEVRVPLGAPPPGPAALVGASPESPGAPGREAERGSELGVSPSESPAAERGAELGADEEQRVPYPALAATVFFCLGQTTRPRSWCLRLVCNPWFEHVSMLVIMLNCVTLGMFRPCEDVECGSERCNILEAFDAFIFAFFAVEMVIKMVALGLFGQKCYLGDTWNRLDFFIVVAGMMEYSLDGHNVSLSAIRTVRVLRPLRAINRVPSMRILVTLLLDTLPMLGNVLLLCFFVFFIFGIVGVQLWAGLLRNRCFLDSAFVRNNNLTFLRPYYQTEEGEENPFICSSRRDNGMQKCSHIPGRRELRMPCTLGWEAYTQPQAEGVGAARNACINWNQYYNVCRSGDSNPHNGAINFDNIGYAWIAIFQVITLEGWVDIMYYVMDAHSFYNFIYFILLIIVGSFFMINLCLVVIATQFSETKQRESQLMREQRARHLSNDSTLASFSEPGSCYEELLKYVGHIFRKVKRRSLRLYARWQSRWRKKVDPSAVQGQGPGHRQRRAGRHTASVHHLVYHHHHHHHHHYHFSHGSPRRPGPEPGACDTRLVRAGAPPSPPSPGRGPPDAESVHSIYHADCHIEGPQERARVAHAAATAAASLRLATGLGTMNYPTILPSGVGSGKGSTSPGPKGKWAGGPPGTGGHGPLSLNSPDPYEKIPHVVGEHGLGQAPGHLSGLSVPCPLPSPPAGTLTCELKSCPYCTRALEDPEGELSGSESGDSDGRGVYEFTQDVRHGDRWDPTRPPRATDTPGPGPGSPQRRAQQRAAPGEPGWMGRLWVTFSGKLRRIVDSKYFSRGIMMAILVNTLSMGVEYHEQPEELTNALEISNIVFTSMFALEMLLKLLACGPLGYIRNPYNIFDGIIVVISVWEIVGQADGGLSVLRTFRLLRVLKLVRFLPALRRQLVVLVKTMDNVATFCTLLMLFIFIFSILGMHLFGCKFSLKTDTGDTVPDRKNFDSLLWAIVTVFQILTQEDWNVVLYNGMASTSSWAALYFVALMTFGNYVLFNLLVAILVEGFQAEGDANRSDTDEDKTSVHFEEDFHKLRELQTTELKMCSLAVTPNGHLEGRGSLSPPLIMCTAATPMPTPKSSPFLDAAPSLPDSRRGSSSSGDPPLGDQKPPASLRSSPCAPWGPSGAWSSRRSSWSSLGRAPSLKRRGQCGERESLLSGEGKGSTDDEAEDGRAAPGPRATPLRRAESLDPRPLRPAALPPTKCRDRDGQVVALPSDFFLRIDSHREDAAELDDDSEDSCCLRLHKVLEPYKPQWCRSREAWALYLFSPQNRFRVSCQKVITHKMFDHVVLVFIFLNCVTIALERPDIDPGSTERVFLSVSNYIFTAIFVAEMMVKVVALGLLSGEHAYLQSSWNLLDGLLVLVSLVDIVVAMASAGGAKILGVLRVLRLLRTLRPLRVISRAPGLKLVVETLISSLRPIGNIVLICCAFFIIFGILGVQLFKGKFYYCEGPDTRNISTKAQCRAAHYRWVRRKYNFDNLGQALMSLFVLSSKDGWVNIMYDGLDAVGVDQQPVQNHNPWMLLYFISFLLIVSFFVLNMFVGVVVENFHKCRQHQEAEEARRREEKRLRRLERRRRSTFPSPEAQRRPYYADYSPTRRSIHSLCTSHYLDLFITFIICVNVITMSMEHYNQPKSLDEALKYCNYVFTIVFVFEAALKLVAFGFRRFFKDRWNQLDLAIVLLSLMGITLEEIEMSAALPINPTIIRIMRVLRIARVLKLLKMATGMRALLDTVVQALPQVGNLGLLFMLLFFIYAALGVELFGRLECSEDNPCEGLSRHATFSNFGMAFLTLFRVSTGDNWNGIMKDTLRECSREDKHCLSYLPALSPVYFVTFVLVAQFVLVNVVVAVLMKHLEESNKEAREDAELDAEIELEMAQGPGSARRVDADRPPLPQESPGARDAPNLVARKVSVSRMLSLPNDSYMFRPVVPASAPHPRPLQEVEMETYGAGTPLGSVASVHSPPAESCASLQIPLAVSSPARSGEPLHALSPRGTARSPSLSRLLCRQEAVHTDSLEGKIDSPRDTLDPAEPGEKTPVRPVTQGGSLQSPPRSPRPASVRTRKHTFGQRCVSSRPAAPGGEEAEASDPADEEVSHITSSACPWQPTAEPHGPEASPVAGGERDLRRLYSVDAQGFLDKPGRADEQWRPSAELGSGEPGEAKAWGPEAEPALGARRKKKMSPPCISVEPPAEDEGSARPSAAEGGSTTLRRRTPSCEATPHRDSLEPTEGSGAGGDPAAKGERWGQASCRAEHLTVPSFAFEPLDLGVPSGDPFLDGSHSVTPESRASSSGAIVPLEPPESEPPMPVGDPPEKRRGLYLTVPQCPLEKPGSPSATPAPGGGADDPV
Sequence of Sodium-dependent serotonin transporter (Homo sapiens) (P31645 whole entry, looked up): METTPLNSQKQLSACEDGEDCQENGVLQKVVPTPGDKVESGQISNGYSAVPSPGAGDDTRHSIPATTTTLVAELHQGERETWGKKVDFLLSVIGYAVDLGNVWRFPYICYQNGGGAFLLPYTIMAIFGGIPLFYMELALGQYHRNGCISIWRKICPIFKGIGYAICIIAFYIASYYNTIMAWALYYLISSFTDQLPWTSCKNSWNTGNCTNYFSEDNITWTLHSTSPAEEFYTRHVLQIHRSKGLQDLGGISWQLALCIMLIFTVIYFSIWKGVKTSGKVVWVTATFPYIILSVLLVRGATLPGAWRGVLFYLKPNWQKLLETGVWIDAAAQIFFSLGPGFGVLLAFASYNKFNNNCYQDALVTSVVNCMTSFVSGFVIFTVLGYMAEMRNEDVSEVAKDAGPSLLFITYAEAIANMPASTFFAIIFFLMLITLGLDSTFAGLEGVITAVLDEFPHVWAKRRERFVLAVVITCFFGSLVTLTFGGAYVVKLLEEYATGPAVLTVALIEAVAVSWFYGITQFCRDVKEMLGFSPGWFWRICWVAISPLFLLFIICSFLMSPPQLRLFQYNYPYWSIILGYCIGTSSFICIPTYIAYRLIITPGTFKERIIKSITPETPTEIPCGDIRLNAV

SMILES	half-life [2]	IC50 [3]	inhibition [4]	MIC90 (Escherichia coli [5])	IC50 [9]	MIC90 (Pseudomonas aeruginosa [11])	inhibition [12]	MIC90 (Escherichia coli [13])	clearance [16]	Vd [17]	IC50 [18]	AUC [19]	AUC [20]	IC50 [22]	Vd [23]	half-life [27]	clearance [28]	other results
N[C@@H](Cn1c(=O)cnc2ccc(F)cc21)[C@H]1CC[C@H](NCc2ncc3c(n2)NC(=O)CO3)CC1	600 min	> 100 µM	32%	1 µg/mL (≈ 2.14 µM)	> 333 µM	0.5 µg/mL (≈ 1.07 µM)	9%	< 0.06 µg/mL	46 mL/min/kg	9 L/kg	> 100 µM	3300 ng·h/mL	12000 ng·h/mL	> 333 µM	4 L/kg	540 min	14 mL/min/kg	logD [1]: -0.32; Activity (Cavia porcellus): Toxic; AUC(0-inf) [6]: 14800 ng·h/mL; FC (Pseudomonas aeruginosa [7]): 2.5; fAUC/MIC [8]: 16; AUC(0-inf) [10]: 29900 ng·h/mL; Activity (Canis familiaris): 9%; AUC(0-inf) [14]: 20100 ng·h/mL; FC (Pseudomonas aeruginosa [15]): 1.3; fAUC/MIC [21]: 23; fraction unbound [24]: 0.73; fAUC/MIC [25]: 12; IC50 [26]: > 333 µM
COc1ccc2ncc(=O)n(CCN3CCC(NCc4ccc5c(n4)NC(=O)CO5)CC3)c2c1	114 min	> 100 µM	77%	0.25 µg/mL (≈ 0.538 µM)	92 µM	1 µg/mL (≈ 2.15 µM)	61%	0.13 µg/mL (≈ 0.28 µM)	252 mL/min/kg	23 L/kg	> 100 µM	190 ng·h/mL	6800 ng·h/mL	> 333 µM	2 L/kg	780 min	8.5 mL/min/kg	
